# According to ChEMBL document CHEMBL1158443, “Discovery of novel lipophilic inhibitors of OXA-10 enzyme (class D beta-lactamase) by screening amino analogs and homologs of citrate and isocitrate” (Bioorg Med Chem Lett, 2009):
# T1: Imipenem-hydrolyzing beta-lactamase (Enterobacter cloacae) (UniProt P52663)
# T1 sequence (whole entry): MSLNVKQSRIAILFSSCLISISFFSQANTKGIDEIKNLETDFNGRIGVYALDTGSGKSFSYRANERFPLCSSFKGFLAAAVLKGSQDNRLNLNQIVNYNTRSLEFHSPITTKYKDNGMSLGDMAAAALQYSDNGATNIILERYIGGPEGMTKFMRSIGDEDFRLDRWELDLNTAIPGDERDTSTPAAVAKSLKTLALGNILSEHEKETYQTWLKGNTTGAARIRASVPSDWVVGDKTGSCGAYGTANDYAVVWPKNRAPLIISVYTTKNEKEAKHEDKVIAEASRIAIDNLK
# B1: Imipenem-hydrolyzing beta-lactamase (Enterobacter cloacae), P52663 (protein)
# chain: T1 sequence (whole entry)
# B2: Beta-lactamase OXA-10 (Pseudomonas aeruginosa), P14489 (protein)
# chain: MKTFAAYVIIACLSSTALAGSITENTSWNKEFSAEAVNGVFVLCKSSSKSCATNDLARASKEYLPASTFKIPNAIIGLETGVIKNEHQVFKWDGKPRAMKQWERDLTLRGAIQVSAVPVFQQIAREVGEVRMQKYLKKFSYGNQNISGGIDKFWLEGQLRISAVNQVEFLESLYLNKLSASKENQLIVKEALVTEAAPEYLVHSKTGFSGVGTESNPGVAWWVGWVEKETEVYFFAFNMDIDNESKLPLRKSIPTKIMESEGIIGG
# Columns and labels:
# [1] = molecular target: Beta-lactamase (Enterobacter cloacae) (UniProt P05364); test: Inhibition of Enterobacter cloacae P99 beta-lactamase assessed as residual activity at 100 uM at pH 7 using phosphate buffer by spectrophotometry; values are per cent of control
# Bacillus cereus [2] = test: Inhibition of Bacillus cereus BC2 beta-lactamase assessed as residual activity at 100 uM at pH 7 using HEPES buffer by spectrophotometry; values are per cent of control
# [3] = molecular target: Beta-lactamase OXA-10 (Pseudomonas aeruginosa) (UniProt P14489); test: Inhibition of Pseudomonas aeruginosa OXA10 beta-lactamase assessed as residual activity at 100 uM at pH 7 using phosphate buffer by spectrophotometry; values are per cent of control
# [4] = molecular target: Beta-lactamase VIM-4 (Pseudomonas aeruginosa) (UniProt Q8KRJ3); test: Inhibition of Pseudomonas aeruginosa VIM4 beta-lactamase assessed as residual activity at 100 uM at pH 7 using HEPES buffer by spectrophotometry; values are per cent of control
# [5] = Inhibition of TEM1 beta-lactamase assessed as residual activity at 100 uM at pH 5 using acetate buffer by spectrophotometry; values are per cent of control
# [6] = molecular target: Beta-lactamase OXA-10 (Pseudomonas aeruginosa) (UniProt P14489); test: Inhibition of Pseudomonas aeruginosa OXA10 beta-lactamase assessed as residual activity at 100 uM at pH 5 using acetate buffer by spectrophotometry; values are per cent of control
# [7] = molecular target: Beta-lactamase (Bacillus licheniformis) (UniProt P00808); test: Inhibition of Bacillus licheniformis BS3 beta-lactamase assessed as residual activity at 100 uM at pH 5 using acetate buffer by spectrophotometry; values are per cent of control
# [8] = molecular target: Beta-lactamase (Bacillus licheniformis) (UniProt P00808); test: Inhibition of Bacillus licheniformis BS3 beta-lactamase assessed as residual activity at 100 uM at pH 7 using phosphate buffer by spectrophotometry; values are per cent of control
# [9] = molecular target: Beta-lactamase (Enterobacter cloacae) (UniProt P05364); test: Inhibition of Enterobacter cloacae P99 beta-lactamase assessed as residual activity at 100 uM at pH 5 using acetate buffer by spectrophotometry; values are per cent of control
# Bacillus cereus [10] = test: Inhibition of Bacillus cereus BC2 beta-lactamase assessed as residual activity at 100 uM at pH 5 using acetate buffer by spectrophotometry; values are per cent of control
# [11] = molecular target: T1, Imipenem-hydrolyzing beta-lactamase (Enterobacter cloacae); test: Inhibition of Enterobacter cloacae NMCA beta-lactamase assessed as residual activity at 100 uM at pH 7 using phosphate buffer by spectrophotometry; values are per cent of control
# [12] = Inhibition of TEM1 beta-lactamase assessed as residual activity at 100 uM at pH 7 using phosphate buffer by spectrophotometry; values are per cent of control
# [13] = molecular target: T1, Imipenem-hydrolyzing beta-lactamase (Enterobacter cloacae); test: Inhibition of Enterobacter cloacae NMCA beta-lactamase assessed as residual activity at 100 uM at pH 5 using acetate buffer by spectrophotometry; values are per cent of control
# [14] = tested on: O=C(Cc1cccs1)N[C@@H]1C(=O)N2C(C(=O)O)=C(/C=C/c3ccc([N+](=O)[O-])cc3[N+](=O)[O-])CS[C@H]12; test: Activity of Pseudomonas aeruginosa VIM4 beta-lactamase
# Bacillus cereus [15] = test: Activity of Bacillus cereus BC2 beta-lactamase
# [16] = molecular target: Beta-lactamase VIM-4 (Pseudomonas aeruginosa) (UniProt Q8KRJ3); test: Ratio of Kcat to Km for Pseudomonas aeruginosa VIM4 beta-lactamase
# [17] = molecular target: T1, Imipenem-hydrolyzing beta-lactamase (Enterobacter cloacae); test: Ratio of Kcat to Km for Enterobacter cloacae NMCA beta-lactamase
# [18] = Activity of TEM1 beta-lactamase
# Bacillus cereus [19] = test: Ratio of Kcat to Km for Bacillus cereus BC2 beta-lactamase
# [20] = Ratio of Kcat to Km for TEM1 beta-lactamase
# [21] = molecular target: Beta-lactamase OXA-10 (Pseudomonas aeruginosa) (UniProt P14489); test: Ratio of Kcat to Km for Pseudomonas aeruginosa OXA10 beta-lactamase
# Beta-lactamase OXA-10 [22] = molecular target: T2, Beta-lactamase OXA-10 (Pseudomonas aeruginosa, UniProt P14489); test: Competitive inhibition of Pseudomonas aeruginosa OXA10 beta-lactamase at pH 7
# In short: (§1)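 Ki came from plotting v0/vi against inhibitor concentration. v0/vi is the ratio of nitrocefin hydrolysis rates without and with inhibitor, monitored spectrophotometrically at 482 nm. Enzyme (1-100 nM) was preincubated with inhibitor for 30 min at 37 °C in the buffer for the stated pH.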
# Beta-lactamase OXA-10 [23] = molecular target: T2, Beta-lactamase OXA-10; test: Inactivation of Pseudomonas aeruginosa OXA10 beta-lactamase at pH 7
# Beta-lactamase = Beta-lactamase (Bacillus licheniformis, UniProt P00808); test: Inhibition of Bacillus licheniformis BS3 beta-lactamase at pH 5
# [24] = Competitive inhibition of TEM1 beta-lactamase at pH 5
# In short: as §1
# [25] = substrate: O=C(Cc1cccs1)N[C@@H]1C(=O)N2C(C(=O)O)=C(/C=C/c3ccc([N+](=O)[O-])cc3[N+](=O)[O-])CS[C@H]12; test: Activity of Enterobacter cloacae NMCA beta-lactamase
# [26] = substrate: O=C(Cc1cccs1)N[C@@H]1C(=O)N2C(C(=O)O)=C(/C=C/c3ccc([N+](=O)[O-])cc3[N+](=O)[O-])CS[C@H]12; test: Activity of Pseudomonas aeruginosa OXA10 beta-lactamase
# Chain of Beta-lactamase (Enterobacter cloacae) (P05364 21-381 limits assumed): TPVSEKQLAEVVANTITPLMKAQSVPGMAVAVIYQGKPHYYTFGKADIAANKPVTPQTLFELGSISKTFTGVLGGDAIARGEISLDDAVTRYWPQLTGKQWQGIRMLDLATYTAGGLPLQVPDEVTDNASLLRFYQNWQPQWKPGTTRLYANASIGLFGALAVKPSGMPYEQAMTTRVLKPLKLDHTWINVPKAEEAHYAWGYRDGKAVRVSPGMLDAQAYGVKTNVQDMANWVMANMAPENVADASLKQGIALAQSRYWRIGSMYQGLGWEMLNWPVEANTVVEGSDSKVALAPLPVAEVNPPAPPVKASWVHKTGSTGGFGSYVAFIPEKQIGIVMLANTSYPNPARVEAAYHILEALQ
# Chain of Beta-lactamase (Bacillus licheniformis) (P00808 whole entry): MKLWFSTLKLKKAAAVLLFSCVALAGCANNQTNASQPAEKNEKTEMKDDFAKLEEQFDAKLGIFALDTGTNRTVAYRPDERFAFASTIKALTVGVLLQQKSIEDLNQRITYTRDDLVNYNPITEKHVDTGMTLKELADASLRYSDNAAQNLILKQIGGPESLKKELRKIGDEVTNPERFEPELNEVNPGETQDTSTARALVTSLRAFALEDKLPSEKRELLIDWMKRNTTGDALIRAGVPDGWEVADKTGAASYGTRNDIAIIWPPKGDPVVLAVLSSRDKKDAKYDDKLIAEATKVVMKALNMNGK
# Chain of Beta-lactamase (P00808 whole entry): as above
Molecule,residual activity [1],residual activity [3],residual activity [4],residual activity [8],residual activity (Bacillus cereus [10]),residual activity [11],residual activity [12],also measured
COC(=O)CC(N)(CC(=O)OC)C(=O)O,100%,100%,100%,95%,100%,95%,99%,residual activity (Bacillus cereus [2]): 100%; residual activity [5]: 87%; residual activity [6]: 79%; residual activity [7]: 100%; residual activity [9]: 73%; residual activity [13]: 99%
COC(=O)C(N)(CC(=O)OCc1ccccc1)CC(=O)OCc1ccccc1,100%,100%,–,100%,93%,63%,81%,residual activity (Bacillus cereus [2]): 100%
COC(=O)CC(CC(=O)OC)(NC(=O)Cc1ccccc1)C(=O)OC,–,–,–,–,–,–,–,residual activity (Bacillus cereus [2]): 100%
O=C(O)CC(CC(=O)O)(NC(=O)COc1ccccc1)C(=O)O,97%,84%,100%,80%,100%,96%,96%,residual activity [5]: 100%; residual activity [6]: 82%; residual activity [7]: 70%; residual activity [9]: 100%; residual activity [13]: 85%
Beta-lactamase VIM-4 (Pseudomonas aeruginosa) (from UniProt Q8KRJ3),–,–,–,–,–,–,–,Km [14]: 10 µM; kcat [14]: 40 s⁻¹
CCOC(=O)CCC1(C(=O)OCC)CCC(=O)N1 (configuration not stated),100%,97%,96%,85%,100%,100%,94%,residual activity [5]: 80%; residual activity [6]: 98%; residual activity [7]: 96%; residual activity [9]: 100%; residual activity [13]: 100%
O=C(Cc1cccs1)N[C@@H]1C(=O)N2C(C(=O)O)=C(/C=C/c3ccc([N+](=O)[O-])cc3[N+](=O)[O-])CS[C@H]12,–,–,–,–,–,–,–,Km (Bacillus cereus [15]): 10 µM; kcat (Bacillus cereus [15]): 40 s⁻¹; Ratio [16]: 4 ×10⁶ /M/s; Ratio [17]: 3.5 ×10⁶ /M/s; Km [18]: 20 µM; kcat [18]: 50 s⁻¹; Ratio (Bacillus cereus [19]): 4 ×10⁶ /M/s; Ratio [20]: 2.5 ×10⁶ /M/s; Ratio [21]: 2 ×10⁷ /M/s
CCOC(=O)CC(N)(CC(=O)OCC)C(=O)OCC,87%,–,–,82%,93%,–,71%,residual activity (Bacillus cereus [2]): 92%
O=C(COc1ccccc1)NC(CC(=O)OCc1ccccc1)(CC(=O)OCc1ccccc1)C(=O)OCc1ccccc1,–,10%,–,–,–,–,–,Ki (Beta-lactamase OXA-10 [22]): 20 µM
NC(CC(=O)OCc1ccccc1)(CC(=O)OCc1ccccc1)C(=O)OCc1ccccc1,–,10%,–,100%,90%,–,100%,Ki (Beta-lactamase OXA-10 [23]): 95 µM
O=C(O)CC(O)(CC(=O)O)C(=O)O [CITRIC ACID],–,–,–,–,–,–,–,Ki (Beta-lactamase): 490 µM
COC(=O)C(CC(=O)OCc1ccccc1)(CC(=O)OCc1ccccc1)NC(=O)COc1ccccc1,–,10%,–,–,–,–,–,–
COC(=O)CC(N)(CC(=O)OC)C(=O)OCc1ccccc1,–,100%,–,–,100%,–,–,–
CCOC(=O)C1CC(=O)NC1C(=O)OCC (configuration not stated),100%,91%,94%,100%,100%,100%,100%,residual activity [5]: 86%; residual activity [6]: 87%; residual activity [7]: 100%; residual activity [9]: 100%; residual activity [13]: 93%
O=C(O)CC(C(=O)O)C(O)C(=O)O (configuration not stated) [ISOCITRATE],–,–,–,–,–,–,–,Ki (Beta-lactamase): 2200 µM
NC(CC(=O)O)(CC(=O)O)C(=O)O,81%,–,100%,88%,–,–,95%,Ki [24]: 150 µM
NC(C(=O)O)C(CC(=O)O)C(=O)O (configuration not stated),100%,92%,94%,85%,100%,100%,100%,residual activity [5]: 90%; residual activity [6]: 85%; residual activity [7]: 97%; residual activity [9]: 94%; residual activity [13]: 86%
COC(=O)C(N)(CC(=O)O)CC(=O)O,100%,96%,100%,96%,90%,94%,99%,residual activity (Bacillus cereus [2]): 100%; residual activity [5]: 92%; residual activity [6]: 83%; residual activity [7]: 97%; residual activity [9]: 93%; residual activity [13]: 96%
COC(=O)C(CC(=O)O)(CC(=O)O)NC(=O)COc1ccccc1,85%,100%,100%,96%,100%,66%,98%,residual activity (Bacillus cereus [2]): 86%
B1,–,–,–,–,–,–,–,Km [25]: 40 µM; kcat [25]: 130 s⁻¹
B2,–,–,–,–,–,–,–,Km [26]: 20 µM; kcat [26]: 400 s⁻¹
